# Experimental data published in ChEMBL document CHEMBL1125520, “Improved brain delivery of AZT using a glycosyl phosphotriester prodrug” (1992).
# Experiments:
# Mus musculus [1] = assay: In Vivo detection in Mice plasma after oral administration of 58.33 mg/kg detected in the form of AZT after 48 hr; type: functional, organism-based; set-up: dose 58.33 mg/kg
# How it was run: (§1)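 Male Swiss mice (18–20 g, six weeks old) given the test substance or vehicle ([…]) by gavage as a 3 mM solution (1.5 µmol/mouse). Aortic blood was collected into heparinized tubes at 0.5–48 h and centrifuged at 13000g for 10 min. Plasma was stored at -22 °C and analysed by HPLC. Three mice were used per time point, in triplicate. Values were not corrected for recovery.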
# Mus musculus [2] = assay: In Vivo detection in Mice plasma after oral administration of 58.33 mg/kg detected in the form of AZT 5`-P after 0.5 hr; type: functional, organism-based; set-up: dose 58.33 mg/kg
# Mus musculus [3] = assay: In Vivo detection in Mice plasma after oral administration of 58.33 mg/kg detected in the form of AZT phosphodiester 3 after 4 hr; type: functional, organism-based; set-up: dose 58.33 mg/kg; how it was run: as §1
# Mus musculus [4] = assay: In Vivo detection in Mice brains after oral administration of 58.33 mg/kg detected in the form of AZT 5`-P after 2 hr; type: functional
# Mus musculus [5] = assay: In Vivo detection of total AZT in Mice brains after oral administration of 58.33 mg/kg after 1 hr; type: functional
# How it was run: (§2)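 Male Swiss mice (18–20 g) dosed orally with a 3 mM solution in […] vehicle; decapitated at 0.5–48 h. Brains were homogenized in acetonitrile-water (3:1), centrifuged at 6000g for 40 min at 4 °C, lyophilized, redissolved in water and filtered (0.45 µm). Reversed-phase C18 column-switching HPLC with diode-array detection; standard spiking; vehicle-fed controls. Three mice per point, triplicates.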
# Mus musculus [6] = assay: In Vivo detection in Mice plasma after oral administration of 58.33 mg/kg detected in the form of AZT phosphodiester 2 after 4 hr; type: functional, organism-based; set-up: dose 58.33 mg/kg; how it was run: as §1
# Mus musculus [7] = assay: In Vivo detection in Mice brains after oral administration of 58.33 mg/kg detected in the form of AZT phosphodiester 3 after 1 hr; type: functional
# Mus musculus [8] = assay: In Vivo detection in Mice brains after oral administration of 58.33 mg/kg detected in the form of AZT phosphodiester 2 after 24 hr; type: functional
# Mus musculus [9] = assay: In Vivo detection in Mice plasma after oral administration of 58.33 mg/kg detected in the form of AZT 5`-P after 2 hr; type: functional, organism-based; set-up: dose 58.33 mg/kg
# Mus musculus [10] = assay: In Vivo detection in Mice plasma after oral administration of 58.33 mg/kg detected in the form of AZT 5`-P after 24 hr; type: functional, organism-based; set-up: dose 58.33 mg/kg
# Mus musculus [11] = assay: In Vivo detection in Mice brains after oral administration of 58.33 mg/kg detected in the form of AZT after 1 hr; type: functional
# Mus musculus [12] = assay: In Vivo detection in Mice brains after oral administration of 58.33 mg/kg detected in the form of AZT phosphodiester 2 after 8 hr; type: functional
# Mus musculus [13] = assay: In Vivo detection in Mice plasma after oral administration of 58.33 mg/kg detected in the form of AZT after 2 hr; type: functional, organism-based; set-up: dose 58.33 mg/kg
# Mus musculus [14] = assay: In Vivo detection in Mice brains after oral administration of 58.33 mg/kg detected in the form of AZT phosphodiester 2 after 4 hr; type: functional
# Mus musculus [15] = assay: In Vivo detection of total AZT in Mice brains after oral administration of 58.33 mg/kg after 24 hr; type: functional; how it was run: as §2
# Mus musculus [16] = assay: In Vivo detection in Mice brains after oral administration of 58.33 mg/kg detected in the form of AZT phosphodiester 3 after 2 hr; type: functional
# Mus musculus [17] = assay: In Vivo detection in Mice plasma after oral administration of 58.33 mg/kg detected in the form of AZT phosphodiester 2 after 24 hr; type: functional, organism-based; set-up: dose 58.33 mg/kg; how it was run: as §1
# Mus musculus [18] = assay: In Vivo detection of total AZT in Mice brains after oral administration of 58.33 mg/kg after 8 hr; type: functional; how it was run: as §2
# Mus musculus [19] = assay: In Vivo detection in Mice brains after oral administration of 58.33 mg/kg detected in the form of AZT phosphodiester 3 after 48 hr; type: functional
# Mus musculus [20] = assay: In Vivo detection in Mice brains after oral administration of 58.33 mg/kg detected in the form of AZT 5`-P after 1 hr; type: functional
# Mus musculus [21] = assay: In Vivo detection in Mice plasma after oral administration of 58.33 mg/kg detected in the form of AZT phosphodiester 3 after 0.5 hr; type: functional, organism-based; set-up: dose 58.33 mg/kg; how it was run: as §1
# Mus musculus [22] = assay: In Vivo detection in Mice brains after oral administration of 58.33 mg/kg detected in the form of AZT after 24 hr; type: functional
# Mus musculus [23] = assay: In Vivo detection of total AZT in Mice plasma after oral administration of 41.63 mg/kg after 24 hr; type: functional, organism-based; set-up: dose 41.63 mg/kg; how it was run: as §1
# Mus musculus [24] = assay: In Vivo detection in Mice brains after oral administration of 41.63 mg/kg detected in the form of AZT phosphodiester 2 after 1 hr; type: functional
# Mus musculus [25] = assay: In Vivo detection in Mice plasma after oral administration of 41.63 mg/kg detected in the form of AZT after 8 hr; type: functional, organism-based; set-up: dose 41.63 mg/kg
# Mus musculus [26] = assay: In Vivo detection in Mice brains after oral administration of 41.63 mg/kg detected in the form of AZT 5`-P after 4 hr; type: functional
# Mus musculus [27] = assay: In Vivo detection in Mice brains after oral administration of 41.63 mg/kg detected in the form of AZT after 24 hr; type: functional
# Mus musculus [28] = assay: In Vivo detection of total AZT in Mice plasma after oral administration of 41.63 mg/kg after 48 hr; type: functional, organism-based; set-up: dose 41.63 mg/kg; how it was run: as §1
# Mus musculus [29] = assay: In Vivo detection in Mice brains after oral administration of 41.63 mg/kg detected in the form of AZT after 4 hr; type: functional
# Mus musculus [30] = assay: In Vivo detection in Mice brains after oral administration of 41.63 mg/kg detected in the form of AZT after 0.5 hr; type: functional
# Mus musculus [31] = assay: In Vivo detection in Mice plasma after oral administration of 41.63 mg/kg detected in the form of AZT phosphodiester 2 after 0.5 hr; type: functional, organism-based; set-up: dose 41.63 mg/kg
# Mus musculus [32] = assay: In Vivo detection in Mice brains after oral administration of 41.63 mg/kg detected in the form of AZT 5`-P after 0.5 hr; type: functional
# Mus musculus [33] = assay: In Vivo detection in Mice plasma after oral administration of 41.63 mg/kg detected in the form of AZT phosphodiester 2 after 1 hr; type: functional, organism-based; set-up: dose 41.63 mg/kg
# Mus musculus [34] = assay: In Vivo detection in Mice plasma after oral administration of 41.63 mg/kg detected in the form of AZT 5`-P after 1 hr; type: functional, organism-based; set-up: dose 41.63 mg/kg
# Mus musculus [35] = assay: In Vivo detection in Mice plasma after oral administration of 41.63 mg/kg detected in the form of AZT after 4 hr; type: functional, organism-based; set-up: dose 41.63 mg/kg
# Mus musculus [36] = assay: In Vivo detection in Mice plasma after oral administration of 41.63 mg/kg detected in the form of AZT after 0.5 hr; type: functional, organism-based; set-up: dose 41.63 mg/kg
# Mus musculus [37] = assay: In Vivo detection in Mice plasma after oral administration of 41.63 mg/kg detected in the form of AZT after 1 hr; type: functional, organism-based; set-up: dose 41.63 mg/kg
# Mus musculus [38] = assay: In Vivo detection in Mice plasma after oral administration of 41.63 mg/kg detected in the form of AZT 5`-P after 24 hr; type: functional, organism-based; set-up: dose 41.63 mg/kg
# Mus musculus [39] = assay: In Vivo detection of total AZT in Mice brains after oral administration of 41.63 mg/kg after 4 hr; type: functional; how it was run: as §2
# Mus musculus [40] = assay: In Vivo detection in Mice brains after oral administration of 41.63 mg/kg detected in the form of AZT after 1 hr; type: functional
smiles,measurement,setting,value
CCCCCCCCCCCCCCCCOP(=O)(OCCO[C@H]1O[C@H](CO)[C@@H](O)[C@H](O)[C@@H]1O)OCC1OC(n2cc(C)c(=O)[nH]c2=O)CC1N=[N+]=[N-] (stereo not given in full),Plasma content,Mus musculus [1],0 nM ml-1
same,Plasma content,Mus musculus [2],12.1 nM ml-1
same,Plasma content,Mus musculus [3],0 nM ml-1
same,Brain content,Mus musculus [4],133 nmol/g
same,Brain content,Mus musculus [5],156.7 nM ml-1
same,Plasma content,Mus musculus [6],0 nM ml-1
same,Brain content,Mus musculus [7],0 nmol/g
same,Brain content,Mus musculus [8],5.2 nmol/g
same,Plasma content,Mus musculus [9],4 nM ml-1
same,Plasma content,Mus musculus [10],28.5 nM ml-1
same,Brain content,Mus musculus [11],1.5 nmol/g
same,Brain content,Mus musculus [12],5.3 nM ml-1
same,Plasma content,Mus musculus [13],1.4 nM ml-1
same,Brain content,Mus musculus [14],7.1 nmol/g
same,Brain content,Mus musculus [15],87.9 nM ml-1
same,Brain content,Mus musculus [16],0 nmol/g
same,Plasma content,Mus musculus [17],0 nM ml-1
same,Brain content,Mus musculus [18],113 nmol/g
same,Brain content,Mus musculus [19],0 nmol/g
same,Brain content,Mus musculus [20],147 nmol/g
same,Plasma content,Mus musculus [21],0 nM ml-1
same,Brain content,Mus musculus [22],1.4 nmol/g
Cc1cn([C@H]2C[C@H](N=[N+]=[N-])[C@@H](COP(=O)(O)OCCO[C@H]3O[C@H](CO)[C@@H](O)[C@H](O)[C@@H]3O)O2)c(=O)[nH]c1=O,Plasma content,Mus musculus [23],26.8 nM ml-1
same,Brain content,Mus musculus [24],16.5 nM ml-1
same,Plasma content,Mus musculus [25],0 nM ml-1
same,Brain content,Mus musculus [26],59.3 nmol/g
same,Brain content,Mus musculus [27],0.8 nmol/g
same,Plasma content,Mus musculus [28],17.9 nM ml-1
same,Brain content,Mus musculus [29],0.9 nmol/g
same,Brain content,Mus musculus [30],1.8 nmol/g
same,Plasma content,Mus musculus [31],4.5 nM ml-1
same,Brain content,Mus musculus [32],31 nmol/g
same,Plasma content,Mus musculus [33],5.2 nM ml-1
same,Plasma content,Mus musculus [34],20 nM ml-1
same,Plasma content,Mus musculus [35],0 nM ml-1
same,Plasma content,Mus musculus [36],31.6 nM ml-1
same,Plasma content,Mus musculus [37],18.3 nM ml-1
same,Plasma content,Mus musculus [38],26.8 nM ml-1
same,Brain content,Mus musculus [39],68.1 nM ml-1
same,Brain content,Mus musculus [40],1.9 nmol/g
